The record followed here is ChEMBL document CHEMBL3853360, “Combined Interactions with I1-, I2-Imidazoline Binding Sites and α2-Adrenoceptors To Manage Opioid Addiction” (ACS Med Chem Lett, 2016).

Test [1] deals with Mus musculus. The test is described as follows: Reduction in morphine dependence acquisition in CD1 mouse assessed as inhibition of naloxone-precipitated forepaw tremor frequency at 5 to 10 mg/kg, ip administered 15 mins prior to each morphine challenge relative to control. The test is classed as functional. The method in brief:
(§1)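 Mice received i.p. test compound (5 or 10 mg/kg) 15 min before each of repeated morphine injections, with vehicle and morphine-only controls. Withdrawal was then precipitated with naloxone. Jumping frequency and somatic signs (rearing, forepaw tremor, teeth chattering; summed frequency) were scored and compared with the morphine group. Data are mean ± SEM of 6–10 animals.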

The nature of test [2]: Displacement of [3H]-2-BFI from I2 receptor imidazoline binding site in Sprague-Dawley rat brain membranes after 30 mins by liquid scintillation counting. It is filed as cell membranes, Membrane. The method in brief:
(§2)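 Radioligand competition binding with pKi determined by displacement. I1 sites: [125I]-p-iodoclonidine on rat kidney membranes. I2 sites: [3H]-2-BFI on rat brain membranes. α2-ARs: [3H]-RX821002 on rat brain membranes.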

Another test deals with Nischarin (Rattus norvegicus, UniProt Q4G017). The test is described as follows: Displacement of [125I]-p-iodoclonidine from I1 receptor imidazoline binding site in Sprague-Dawley rat kidney cell membranes after 30 mins by liquid scintillation counting. A digest of the protocol:
as §2

The test system of test [3] is Mus musculus. The test is described as follows: Reduction in morphine dependence acquisition in CD1 mouse assessed as inhibition of naloxone-precipitated teeth chattering frequency at 5 to 10 mg/kg, ip administered 15 mins prior to each morphine challenge relative to control. It is filed as functional. The method in brief: as §1
Test [4] deals with T1, Alpha-2B adrenergic receptor (Homo sapiens) (UniProt P18089).
T1 sequence (whole entry): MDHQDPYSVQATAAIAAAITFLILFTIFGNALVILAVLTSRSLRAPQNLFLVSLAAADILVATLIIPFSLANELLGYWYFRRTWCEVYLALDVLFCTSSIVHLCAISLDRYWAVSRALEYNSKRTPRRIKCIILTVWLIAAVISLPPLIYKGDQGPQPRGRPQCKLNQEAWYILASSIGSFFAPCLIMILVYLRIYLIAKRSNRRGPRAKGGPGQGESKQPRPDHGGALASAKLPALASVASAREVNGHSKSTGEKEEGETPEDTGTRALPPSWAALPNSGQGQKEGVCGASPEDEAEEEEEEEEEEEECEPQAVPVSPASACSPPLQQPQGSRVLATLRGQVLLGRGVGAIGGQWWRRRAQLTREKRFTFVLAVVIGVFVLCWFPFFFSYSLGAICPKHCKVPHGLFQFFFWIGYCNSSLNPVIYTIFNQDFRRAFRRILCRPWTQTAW
Briefly: Agonist activity at human alpha2b-AR expressed in CHO cells assessed as rate of acidification after 240 mins by cytosensor microphysiometric analysis relative to (-)-noradrenaline. The test is classed as cell-based. The method in brief: (§3)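 Functional assay in CHO cells stably expressing a single human α2-AR subtype (α2A, α2B or α2C), read on a Cytosensor microphysiometer. Outputs are pEC50, intrinsic activity and, for antagonism, pKb. Intrinsic activity is expressed as a fraction of the full agonist (−)-noradrenaline, set at 1. Values are mean ± SEM of 3–5 separate experiments.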

Test [5] addresses T2, Alpha-2A adrenergic receptor (Homo sapiens) (UniProt P08913).
T2 sequence (whole entry): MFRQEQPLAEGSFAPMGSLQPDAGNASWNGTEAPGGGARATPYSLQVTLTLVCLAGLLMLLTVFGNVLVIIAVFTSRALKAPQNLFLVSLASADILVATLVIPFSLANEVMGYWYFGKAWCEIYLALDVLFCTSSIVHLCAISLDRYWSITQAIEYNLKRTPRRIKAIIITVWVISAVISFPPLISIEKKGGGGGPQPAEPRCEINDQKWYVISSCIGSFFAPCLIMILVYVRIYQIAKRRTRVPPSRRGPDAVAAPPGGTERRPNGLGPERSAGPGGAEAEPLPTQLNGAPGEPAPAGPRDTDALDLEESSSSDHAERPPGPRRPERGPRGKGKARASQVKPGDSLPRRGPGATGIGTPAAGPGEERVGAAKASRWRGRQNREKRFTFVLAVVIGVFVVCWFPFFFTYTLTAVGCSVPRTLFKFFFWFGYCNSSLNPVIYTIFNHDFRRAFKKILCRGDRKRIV
The test is described as follows: Antagonist activity at human alpha2a-AR expressed in CHO cells assessed as inhibition of (-)-noradrenaline-induced acidification rate after 240 mins by cytosensor microphysiometric analysis. The test is classed as cell-based. The method in brief:
as §3

A short description of test [6]: Reduction in morphine dependence expression in CD1 mouse assessed as inhibition of naloxone-precipitated rearing frequency at 5 mg/kg, ip administered acutely 15 mins prior to naloxone challenge relative to control. It is filed as functional, organism-based.
Test [7] can be described thus: Reduction in morphine dependence expression in CD1 mouse assessed as inhibition of naloxone-precipitated teeth chattering frequency at 5 mg/kg, ip administered acutely 15 mins prior to naloxone challenge relative to control. The test is classed as functional, organism-based.
Test [8] is described as follows: Reduction in morphine dependence expression in CD1 mouse assessed as inhibition of naloxone-precipitated rearing frequency at 10 mg/kg, ip administered acutely 15 mins prior to naloxone challenge relative to control. It is filed as functional, organism-based.
Test [9] can be described thus: Reduction in morphine dependence expression in CD1 mouse assessed as inhibition of naloxone-precipitated jumping at 5 mg/kg, ip administered acutely 15 mins prior to naloxone challenge relative to control. The test is classed as functional, organism-based.
Test [10] deals with T3, Alpha-2C adrenergic receptor (Homo sapiens) (UniProt P18825).
T3 sequence (whole entry): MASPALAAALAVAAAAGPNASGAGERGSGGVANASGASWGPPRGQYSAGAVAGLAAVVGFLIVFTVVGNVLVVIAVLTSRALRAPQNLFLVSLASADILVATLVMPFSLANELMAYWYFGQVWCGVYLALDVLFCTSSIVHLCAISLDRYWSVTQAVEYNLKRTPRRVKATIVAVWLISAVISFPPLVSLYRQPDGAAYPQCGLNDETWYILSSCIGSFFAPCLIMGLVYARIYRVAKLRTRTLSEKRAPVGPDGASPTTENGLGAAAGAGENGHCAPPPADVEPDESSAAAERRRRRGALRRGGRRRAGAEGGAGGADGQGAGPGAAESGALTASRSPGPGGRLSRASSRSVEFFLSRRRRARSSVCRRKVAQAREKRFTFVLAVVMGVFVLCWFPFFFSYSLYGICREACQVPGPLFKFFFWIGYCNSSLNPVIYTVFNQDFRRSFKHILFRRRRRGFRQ
Briefly: Agonist activity at human alpha2c-AR expressed in CHO cells assessed as rate of acidification after 240 mins by cytosensor microphysiometric analysis relative to (-)-noradrenaline. It is filed as cell-based. The method in brief: as §3

The nature of test [11]: Reduction in morphine dependence expression in CD1 mouse assessed as inhibition of naloxone-precipitated forepaw tremor frequency at 5 mg/kg, ip administered acutely 15 mins prior to naloxone challenge relative to control. The test is classed as functional, organism-based.
The subject of test [12] is Mus musculus. The test is described as follows: Reduction in morphine dependence acquisition in CD1 mouse assessed as inhibition of naloxone-precipitated rearing frequency at 5 to 10 mg/kg, ip administered 15 mins prior to each morphine challenge relative to control. The test is classed as functional. The method in brief:
as §1

Test [13] relates to Mus musculus. Briefly: Reduction in morphine dependence acquisition in CD1 mouse assessed as inhibition of naloxone-precipitated jumping at 5 to 10 mg/kg, ip administered 15 mins prior to each morphine challenge relative to control. The test is classed as functional. A digest of the protocol:
as §1

Sequence of Nischarin (Q4G017 whole entry): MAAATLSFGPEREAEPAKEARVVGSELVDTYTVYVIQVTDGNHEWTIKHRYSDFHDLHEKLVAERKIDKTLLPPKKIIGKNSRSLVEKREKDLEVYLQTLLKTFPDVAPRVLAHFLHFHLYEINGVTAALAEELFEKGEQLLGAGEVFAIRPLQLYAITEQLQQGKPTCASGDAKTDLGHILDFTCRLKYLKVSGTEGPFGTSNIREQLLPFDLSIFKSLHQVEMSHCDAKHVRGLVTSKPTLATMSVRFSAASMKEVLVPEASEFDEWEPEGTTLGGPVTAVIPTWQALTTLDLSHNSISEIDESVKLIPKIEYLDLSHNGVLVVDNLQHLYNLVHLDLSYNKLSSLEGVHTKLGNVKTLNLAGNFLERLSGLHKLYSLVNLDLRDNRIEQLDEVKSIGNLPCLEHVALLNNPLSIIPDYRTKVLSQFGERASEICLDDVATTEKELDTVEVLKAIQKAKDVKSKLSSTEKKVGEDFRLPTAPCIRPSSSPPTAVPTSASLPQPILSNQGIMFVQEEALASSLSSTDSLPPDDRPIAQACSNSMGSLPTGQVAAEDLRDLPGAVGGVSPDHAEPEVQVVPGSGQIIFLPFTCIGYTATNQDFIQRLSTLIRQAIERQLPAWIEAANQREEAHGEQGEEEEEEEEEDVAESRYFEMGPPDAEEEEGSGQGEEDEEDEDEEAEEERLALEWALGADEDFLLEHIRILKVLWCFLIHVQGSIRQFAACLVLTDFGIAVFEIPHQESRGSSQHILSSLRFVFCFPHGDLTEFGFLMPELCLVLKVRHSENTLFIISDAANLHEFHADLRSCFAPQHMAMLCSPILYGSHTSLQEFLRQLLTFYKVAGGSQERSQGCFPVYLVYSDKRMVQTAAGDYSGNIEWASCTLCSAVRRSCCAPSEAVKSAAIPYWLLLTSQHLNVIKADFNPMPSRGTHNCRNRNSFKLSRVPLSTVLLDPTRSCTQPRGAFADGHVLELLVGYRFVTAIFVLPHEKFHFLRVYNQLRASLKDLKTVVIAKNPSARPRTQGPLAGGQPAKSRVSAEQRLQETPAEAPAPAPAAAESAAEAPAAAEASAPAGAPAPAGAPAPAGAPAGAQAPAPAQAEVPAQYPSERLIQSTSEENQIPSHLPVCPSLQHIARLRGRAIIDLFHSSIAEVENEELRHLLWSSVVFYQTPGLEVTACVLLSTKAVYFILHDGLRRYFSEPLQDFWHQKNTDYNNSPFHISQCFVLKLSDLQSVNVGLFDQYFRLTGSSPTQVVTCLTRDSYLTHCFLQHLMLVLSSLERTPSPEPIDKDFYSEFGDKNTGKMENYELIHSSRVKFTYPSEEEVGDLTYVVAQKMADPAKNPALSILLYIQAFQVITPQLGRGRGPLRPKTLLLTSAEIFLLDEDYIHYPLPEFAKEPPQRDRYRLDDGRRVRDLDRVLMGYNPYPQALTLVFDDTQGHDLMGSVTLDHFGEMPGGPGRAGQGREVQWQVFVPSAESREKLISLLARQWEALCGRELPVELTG

With `Cc1ccccc1NCC1=NCCN1`, the “inhibition (INH)” value in the test with Mus musculus [1], in the test with Mus musculus [3], with Mus musculus [12] and in the test with Mus musculus [13] was 80% throughout. Moreover, the pKi in test [2] stood at 8.06. In addition, affinity at Nischarin was put at a Ki of 2 nM. Moreover, the Intrinsic activity in test [4] amounted to 0.4; in test [10], 0.8. The pKb in test [5] turned out to be 7.58. The inhibition in test [6] turned out to be 86%; in test [7], 86%; in test [8] it was 93%; in test [9], 96%; in test [11], 86%.

Broadly, the pKi is −log10 of the Ki, conventionally taken in molar units. In general, Ki refers to the equilibrium dissociation constant of an inhibitor or competing ligand from its target. Low values mean tighter binding, high ones weaker binding. By pKb is commonly meant −log10 of the Kb, conventionally taken in molar units. As usually defined, the inhibition is the share of the control response that was lost under treatment.
